According to ChEMBL document CHEMBL4834429, “Discovery of Nanomolar Melanocortin-3 Receptor (MC3R)-Selective Small Molecule Pyrrolidine Bis-Cyclic Guanidine Agonist Compounds Via a High-Throughput "Unbiased" Screening Campaign” (J Med Chem, 2021):
pEC50: −log10 of the molar value.

How the values were obtained:
Type in all cases: functional, cell-based
[1] = target: Melanocyte-stimulating hormone receptor (Mus musculus, UniProt Q01727); assay: Agonist activity at mouse melanocortin receptor 1 expressed in HEK293 cells assessed as stimulation of intracellular cAMP accumulation incubated for 24 hrs by beta-galactosidase reporter gene assay
Sequence of Melanocyte-stimulating hormone receptor (Q01727 whole entry): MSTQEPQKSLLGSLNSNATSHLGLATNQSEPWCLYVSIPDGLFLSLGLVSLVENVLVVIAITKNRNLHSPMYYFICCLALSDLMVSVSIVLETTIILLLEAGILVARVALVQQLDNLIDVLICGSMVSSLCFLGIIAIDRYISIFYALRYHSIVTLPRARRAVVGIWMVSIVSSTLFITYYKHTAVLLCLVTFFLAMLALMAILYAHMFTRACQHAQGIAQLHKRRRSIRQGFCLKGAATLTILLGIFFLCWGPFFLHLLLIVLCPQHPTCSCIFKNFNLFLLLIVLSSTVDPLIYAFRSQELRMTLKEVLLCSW

[2] = target: Melanocortin receptor 4 (Mus musculus) (UniProt P56450); assay: Agonist activity at mouse melanocortin receptor 4 expressed in HEK293 cells assessed as stimulation of intracellular cAMP accumulation at 10 uM incubated for 24 hrs by beta-galactosidase reporter gene assay relative to control
Sequence of Melanocortin receptor 4 (Mus musculus) (P56450 whole entry): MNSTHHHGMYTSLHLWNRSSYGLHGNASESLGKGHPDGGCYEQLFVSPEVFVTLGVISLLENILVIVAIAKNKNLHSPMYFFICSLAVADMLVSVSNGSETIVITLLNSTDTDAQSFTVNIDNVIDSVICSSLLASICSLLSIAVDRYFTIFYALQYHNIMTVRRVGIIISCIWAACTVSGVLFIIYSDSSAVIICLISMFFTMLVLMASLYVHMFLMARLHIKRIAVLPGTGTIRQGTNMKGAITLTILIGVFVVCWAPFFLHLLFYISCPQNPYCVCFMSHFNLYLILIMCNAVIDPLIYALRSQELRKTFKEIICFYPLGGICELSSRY
Method in brief: (§1)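 After lysis, ONPG hydrolysis was read at 405 nm and normalized to Bradford protein and maximal NDP-MSH response. Duplicates, ≥3 independent experiments; 100 μM dropped from fits where toxic.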

Melanocortin receptor 5 = Melanocortin receptor 5 (Mus musculus, UniProt P41149); assay: Agonist activity at mouse melanocortin receptor 5 expressed in HEK293 cells assessed as stimulation of intracellular cAMP accumulation incubated for 24 hrs by beta-galactosidase reporter gene assay
Sequence of Melanocortin receptor 5 (P41149 whole entry): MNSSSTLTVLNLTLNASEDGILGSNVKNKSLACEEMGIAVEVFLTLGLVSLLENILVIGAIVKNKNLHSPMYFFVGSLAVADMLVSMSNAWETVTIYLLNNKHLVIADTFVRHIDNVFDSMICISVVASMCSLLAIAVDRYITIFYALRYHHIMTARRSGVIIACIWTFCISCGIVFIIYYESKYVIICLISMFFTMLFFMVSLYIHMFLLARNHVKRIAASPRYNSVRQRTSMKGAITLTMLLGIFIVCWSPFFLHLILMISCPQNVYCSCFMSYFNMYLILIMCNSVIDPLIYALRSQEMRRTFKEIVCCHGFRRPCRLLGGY

Melanocortin receptor 3 [3] = target: T1, Melanocortin receptor 3 (Mus musculus, UniProt P33033); assay: Agonist activity at mouse melanocortin receptor 3 expressed in HEK293 cells assessed as stimulation of intracellular cAMP accumulation incubated for 24 hrs by beta-galactosidase reporter gene assay
T1 sequence (P33033 whole entry): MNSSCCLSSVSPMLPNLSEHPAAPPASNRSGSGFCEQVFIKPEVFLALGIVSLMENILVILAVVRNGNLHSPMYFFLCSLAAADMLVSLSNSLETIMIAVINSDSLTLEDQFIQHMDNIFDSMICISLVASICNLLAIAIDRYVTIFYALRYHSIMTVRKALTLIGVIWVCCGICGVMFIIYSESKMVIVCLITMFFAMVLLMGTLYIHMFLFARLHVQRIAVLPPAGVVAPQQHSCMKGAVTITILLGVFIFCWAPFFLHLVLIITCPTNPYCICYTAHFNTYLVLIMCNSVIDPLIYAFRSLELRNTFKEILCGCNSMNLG

[4] = target: Melanocortin receptor 3 (Mus musculus) (UniProt P33033); assay: Agonist activity at mouse melanocortin receptor 3 expressed in HEK293 cells assessed as stimulation of intracellular cAMP accumulation at 10 uM incubated for 24 hrs by beta-galactosidase reporter gene assay relative to control; method in brief: as §1
Sequence of Melanocortin receptor 3 (Mus musculus) (P33033 whole entry): as above

[5] = target: Melanocyte-stimulating hormone receptor (Mus musculus) (UniProt Q01727); assay: Agonist activity at mouse melanocortin receptor 1 expressed in HEK293 cells assessed as stimulation of intracellular cAMP accumulation at 10 uM incubated for 24 hrs by beta-galactosidase reporter gene assay relative to control; details: filed as agonist; method in brief: as §1
Sequence of Melanocyte-stimulating hormone receptor (Mus musculus) (Q01727 whole entry, looked up): as the sequence (Q01727 whole entry) above

Melanocortin receptor 4 [6] = target: T2, Melanocortin receptor 4 (Mus musculus, UniProt P56450); assay: Antagonist activity at mouse melanocortin receptor 4 expressed in HEK293 cells assessed as inhibition of NDP-MSH-induced intracellular cAMP accumulation incubated for 24 hrs by beta-galactosidase reporter gene assay; details: read-out: pA2 (converted)
T2 sequence (P56450 whole entry): as the sequence (P56450 whole entry) above

Melanocortin receptor 3 [7] = target: T1, Melanocortin receptor 3; assay: Antagonist activity at mouse melanocortin receptor 3 expressed in HEK293 cells assessed as inhibition of NDP-MSH-induced intracellular cAMP accumulation incubated for 24 hrs by beta-galactosidase reporter gene assay
[8] = target: Melanocortin receptor 5 (Mus musculus) (UniProt P41149); assay: Agonist activity at mouse melanocortin receptor 5 expressed in HEK293 cells assessed as stimulation of intracellular cAMP accumulation at 10 uM incubated for 24 hrs by beta-galactosidase reporter gene assay relative to control; details: filed as agonist, time 6.0 hrs, in the assay text read “6 hrs” for “24 hrs”; method in brief: as §1
Sequence of Melanocortin receptor 5 (Mus musculus) (P41149 whole entry): as the sequence (P41149 whole entry) above

Melanocortin receptor 4 [9] = target: T2, Melanocortin receptor 4; assay: Agonist activity at mouse melanocortin receptor 4 expressed in HEK293 cells assessed as stimulation of intracellular cAMP accumulation incubated for 24 hrs by beta-galactosidase reporter gene assay; method in brief: as §1

SMILES	pEC50 [1]	pEC50 (Melanocortin receptor 5)	Emax ([2]; filed as agonist)	Emax ([4]; filed as agonist)	Emax [5]	further results
CC(C)[C@@H]1CNC(=N)N1C[C@@H]1CCCN1C[C@@H](CC1CCCCC1)N1C[C@@H](C(C)C)N(CC2CCC(C(C)(C)C)CC2)C1=N (some centres undefined)	6.54	6.29				Emax [2]: 28%; pEC50 (Melanocortin receptor 3 [3]): 5.37
CCC[C@@H]1CN([C@H](CC2CCCCC2)CN2CCC[C@H]2CN2C(=N)NC[C@H]2CC(C)C)C(=N)N1CC12CC3CC(CC(C3)C1)C2		6.33	51%	67%	70%	
CC(C)[C@@H]1CNC(=N)N1C[C@@H]1CCCN1C[C@@H](CC1CCCCC1)N1C[C@@H]([C@@H](C)O)N(CC23CC4CC(CC(C4)C2)C3)C1=N	6.70	6.22	49%			pEC50 (Melanocortin receptor 3 [3]): 6.43; Kb (Melanocortin receptor 4 [6]): 1580 nM
CC(C)[C@@H]1CNC(=N)N1C[C@@H]1CCCN1C[C@@H](Cc1ccccc1)N1C[C@@H]([C@@H](C)O)N(CC2CCC(C(C)(C)C)CC2)C1=N (some centres undefined)	6.22	6.31				pEC50 (Melanocortin receptor 3 [3]): 6.38; Kb (Melanocortin receptor 4 [6]): 316 nM
CC(C)CCCN1C(=N)N([C@H](CC2CCCCC2)CN2CCC[C@H]2CN2C(=N)NC[C@H]2C(C)C)C[C@H]1C(C)C	5.21	5.77	51%	51%		
CC(C)CCCN1C(=N)N([C@H](Cc2ccccc2)CN2CCC[C@H]2CN2C(=N)NC[C@H]2C(C)C)C[C@H]1[C@@H](C)O					51%	pEC50 (Melanocortin receptor 3 [7]): < 4.00; Emax [8]: 40%
CC(C)CCCN1C(=N)N([C@H](CC2CCCCC2)CN2CCC[C@H]2CN2C(=N)NC[C@H]2CC(C)C)C[C@H]1C(C)C		5.73	51%		50%	Emax [4]: 33%
CC(C)CCCN1C(=N)N([C@H](Cc2ccccc2)CN2CCC[C@H]2CN2C(=N)NC[C@H]2CC(C)C)C[C@H]1C(C)C		5.90	10%			
CCC[C@@H]1CN([C@H](CC2CCCCC2)CN2CCC[C@H]2CN2C(=N)NC[C@H]2C(C)C)C(=N)N1CC1CCC(C(C)(C)C)CC1 (some centres undefined)		6.27	50%		51%	pEC50 (Melanocortin receptor 3 [3]): 6.46; Kb (Melanocortin receptor 4 [6]): 1580 nM
CCC[C@@H]1CN([C@H](CC2CCCCC2)CN2CCC[C@H]2CN2C(=N)NC[C@H]2CC(C)C)C(=N)N1CC1CCC(C(C)(C)C)CC1 (some centres undefined)	6.30	6.28	65%	75%		
CC(C)CCCN1C(=N)N([C@H](CC2CCCCC2)CN2CCC[C@H]2CN2C(=N)NC[C@H]2CC(C)C)C[C@H]1[C@@H](C)O	5.14	6.20	10%	58%		
CCC[C@@H]1CN([C@H](Cc2ccccc2)CN2CCC[C@H]2CN2C(=N)NC[C@H]2C(C)C)C(=N)N1CCCC(C)C	4.64	5.69	41%			pEC50 (Melanocortin receptor 3 [7]): < 4.00
CC(C)C[C@@H]1CNC(=N)N1C[C@@H]1CCCN1C[C@@H](Cc1ccccc1)N1C[C@@H](C(C)C)N(CC2CCC(C(C)(C)C)CC2)C1=N (some centres undefined)	5.17	6.25		62%		
CSCC[C@H](NC(=O)[C@H](CO)NC(=O)[C@H](Cc1ccc(O)cc1)NC(=O)[C@@H](N)CO)C(=O)N[C@@H](CCC(=O)O)C(=O)N[C@@H](Cc1c[nH]cn1)C(=O)N[C@@H](Cc1ccccc1)C(=O)N[C@@H](CCCN=C(N)N)C(=O)N[C@@H](Cc1c[nH]c2ccccc12)C(=O)NCC(=O)N[C@@H](CCCCN)C(=O)N1CCC[C@H]1C(=O)N[C@H](C(=O)O)C(C)C		9.15				pEC50 (Melanocortin receptor 4 [9]): 8.80
CC(C)CCCN1C(=N)N([C@H](Cc2ccccc2)CN2CCC[C@H]2CN2C(=N)NC[C@H]2CC(C)C)C[C@H]1[C@@H](C)O					62%	pEC50 (Melanocortin receptor 3 [7]): < 4.00; Emax [8]: 77%
CCC[C@@H]1CN([C@H](CC2CCCCC2)CN2CCC[C@H]2CN2C(=N)NC[C@H]2C(C)C)C(=N)N1CCCC(C)C		5.98	40%	51%	51%	
CCC[C@@H]1CN([C@H](CC2CCCCC2)CN2CCC[C@H]2CN2C(=N)NC[C@H]2CC(C)C)C(=N)N1CCCC(C)C	5.64	5.74		58%		pEC50 (Melanocortin receptor 4 [9]): 5.17
CC(C)[C@@H]1CNC(=N)N1C[C@@H]1CCCN1C[C@@H](Cc1ccccc1)N1C[C@@H]([C@@H](C)O)N(CC23CC4CC(CC(C4)C2)C3)C1=N	6.36	6.74	75%			pEC50 (Melanocortin receptor 4 [9]): 6.24; pEC50 (Melanocortin receptor 3 [3]): 6.44; Kb (Melanocortin receptor 4 [6]): 1580 nM
